From ChEMBL document CHEMBL1155429, “Discovery of a biaryl cyclohexene carboxylic acid (MK-6892): a potent and selective high affinity niacin receptor full agonist with reduced flushing profiles in animals as a preclinical candidate” (J Med Chem, 2010)
Each block holds one molecule with its values, some of them ahead of it. The source made the active and inactive calls.

Key:
[1] = biological target: Hydroxycarboxylic acid receptor 3 (Homo sapiens) (UniProt P49019); test: Binding affinity to GPR109B
[2] = biological target: Hydroxycarboxylic acid receptor 1 (Homo sapiens) (UniProt Q9BXC0); test: Binding affinity to GPR81
Canis lupus familiaris = species on record: Canis lupus familiaris; test: (§1) Agonist activity at dog nicotinic acid receptor by [35S]GTPgammaS binding assay; format: functional
Summary of the method: (§2)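 [35S]GTPγS exchange functional assay on membranes from cells expressing the dog NA receptor; full agonism judged relative to NA; EC50 determined.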

[3] = (§3) Bioavailability in rat at 1.0 mg/kg, iv or 2 mg/kg, po; format: ADME, organism-based; settings: in vivo
Summary of the method: (§4)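 PK: iv 1.0 mpk in DMSO/Tween-80/water (5:10:85) for rats, EtOH/PEG400/water (10:40:50) for dogs and monkeys; oral 2 mpk in 0.5% methylcellulose for rats and dogs.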

[4] = (§5) Half life in rat at 1.0 mg/kg, iv or 2 mg/kg, po; format: ADME, organism-based; settings: in vivo; summary of the method: as §4
[5] = Clearance in rat at 1.0 mg/kg, iv or 2 mg/kg, po; format: ADME, organism-based; settings: in vivo; summary of the method: as §4
[6] = (§6) Volume of distribution in rat at 1.0 mg/kg, iv or 2 mg/kg, po; format: ADME, organism-based; settings: in vivo; summary of the method: as §4
Rattus norvegicus [7] = test: as §3; format: ADME, organism-based; settings: in vivo; summary of the method: as §4
Rattus norvegicus [8] = test: as §5; format: ADME, organism-based; settings: in vivo; summary of the method: as §4
Rattus norvegicus [9] = test: as §6; format: ADME, organism-based; settings: in vivo; summary of the method: as §4
Canis familiaris [10] = test: Toxicity in po dosed dog assessed as threshold dose at which induction of flushing-mediated-vasodilation occurs in ears by spectrocolorimetry; format: functional, Canis lupus familiaris
Summary of the method: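 Conscious dogs dosed orally; flushing scored by ear spectrocolorimetry plus vocal and physical agitation; threshold dose = dose causing vasodilation in a subset of animals.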

Canis familiaris [11] = test: Antilipolytic activity in po dosed dog assessed as drug concentration causing maximum reduction plasma free fatty acids levels; format: functional, Canis lupus familiaris
Summary of the method: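 Dose-based dog measure: dose producing maximal plasma FFA suppression after oral dosing in fasted conscious dogs, read from oral dose-ranging FFA data.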

Canis familiaris [12] = test: Antilipolytic activity in po dosed dog assessed as reduction plasma free fatty acids levels; settings: Canis lupus familiaris
Mus musculus [13] = test: Antilipolytic activity in NA-receptor null C57BL/6 mouse assessed as reduction plasma free fatty acids levels at 100 mg/kg, po after 15 mins; format: functional, organism-based; set-up: dose 100 mg/kg
Summary of the method: (§7)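 Fed wild-type or NA receptor null mice on C57Bl/6 background dosed orally at 100 mpk; blood drawn 15 min postdose for plasma FFA and compound blood level; n = 8/group.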

Rattus norvegicus [14] = test: Toxicity in ip dosed rat assessed as induction of induction of flushing-mediated vasodilation in ears by laser doppler flowmetry; format: functional
[15] = Toxicity in po dosed dog assessed as Cmax at which threshold dose of vasodilation occurs in ears by spectrocolorimetry; format: organism-based, Canis lupus familiaris; settings: in vivo, read-out: Activity
Summary of the method: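 Oral dosing in conscious dogs; Cmax(TDV) = average maximal blood compound level at the threshold dose for vasodilation, which was assessed by ear spectrocolorimetry.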

Mus musculus [16] = test: Antilipolytic activity in wild-type C57BL/6 mouse assessed as reduction plasma free fatty acids levels at 100 mg/kg, po after 15 mins; format: functional; set-up: scale not given: the % may be the effect or the level left; summary of the method: as §7
Rattus norvegicus [17] = test: Antilipolytic activity in po dosed rat assessed as reduction plasma free fatty acids levels
[18] = Bioavailability in mouse at 1.0 mg/kg, iv or 2 mg/kg, po; format: ADME, organism-based; settings: in vivo
Cytochrome P450 2D6 = Cytochrome P450 2D6 (Homo sapiens, UniProt P10635); test: Inhibition of CYP2D6; format: ADME
Summary of the method: (§8)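 CYP2C8, 2D6 and 3A4 inhibition measured as IC50.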

Cytochrome P450 2C8 = biological target: T1, Cytochrome P450 2C8 (Homo sapiens, UniProt P10632); test: Inhibition of CYP2C8; format: ADME; summary of the method: as §8
T1 sequence (P10632 whole entry): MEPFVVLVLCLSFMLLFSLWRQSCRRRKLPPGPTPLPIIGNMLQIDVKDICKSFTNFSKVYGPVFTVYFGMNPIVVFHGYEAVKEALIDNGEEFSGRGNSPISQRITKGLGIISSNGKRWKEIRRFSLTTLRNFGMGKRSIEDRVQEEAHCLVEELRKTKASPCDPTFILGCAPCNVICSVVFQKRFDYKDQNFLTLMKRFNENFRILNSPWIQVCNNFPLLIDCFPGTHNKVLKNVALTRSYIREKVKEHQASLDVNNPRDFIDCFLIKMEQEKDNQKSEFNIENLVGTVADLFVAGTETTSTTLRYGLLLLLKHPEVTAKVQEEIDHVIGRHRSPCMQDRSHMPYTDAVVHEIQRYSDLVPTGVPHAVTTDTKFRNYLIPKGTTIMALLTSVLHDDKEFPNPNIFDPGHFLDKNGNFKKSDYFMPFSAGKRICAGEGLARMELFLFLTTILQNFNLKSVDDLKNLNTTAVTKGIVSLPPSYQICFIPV

[19] = Drug level in NA-receptor null C57BL/6 mouse blood at 100 mg/kg, po after 15 mins; format: ADME, organism-based; set-up: dose 100 mg/kg, route oral; summary of the method: as §7
[20] = Half life in mouse at 1.0 mg/kg, iv or 2 mg/kg, po; format: ADME, organism-based; settings: in vivo
Cytochrome P450 2C9 = Cytochrome P450 2C9 (Homo sapiens, UniProt P11712); test: Inhibition of CYP2C9; format: ADME
Rattus norvegicus [21] = test: Toxicity in rat assessed as induction of flushing-mediated vasodilation in ears at 100 mg/kg, sc by laser doppler flowmetry; settings: in vivo
Rattus norvegicus [22] = test: Antilipolytic activity in rat assessed as reduction plasma free fatty acids levels at 100 mg/kg, po; format: functional; set-up: scale not given: the % may be the effect or the level left
Summary of the method: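 Conscious rats dosed orally, dose range 1–100 mpk; plasma FFA measured over 4 h and expressed relative to t = 0 level; n ≥ 5 per group.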

[23] = Clearance in dog at 1.0 mg/kg, iv or 2 mg/kg, po; format: ADME, organism-based, Canis lupus familiaris; settings: in vivo; summary of the method: as §4
Rattus norvegicus [24] = test: Toxicity in rat assessed as induction of induction of flushing-mediated vasodilation in ears at 100 mg/kg, sc by laser doppler flowmetry; format: functional, organism-based; set-up: dose 100 mg/kg
Summary of the method: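 Anesthetized rats dosed subcutaneously in a dose-ranging study; ear blood perfusion monitored by laser Doppler flowmetry; n ≥ 5 per group.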

[25] = Half life in rhesus monkey at 1.0 mg/kg, iv or 2 mg/kg, po; format: ADME, organism-based, Macaca mulatta; settings: in vivo; summary of the method: as §4
[26] = Clearance in mouse at 1.0 mg/kg, iv or 2 mg/kg, po; format: ADME, organism-based; settings: in vivo
[27] = Clearance in rhesus monkey at 1.0 mg/kg, iv or 2 mg/kg, po; format: ADME, organism-based, Macaca mulatta; settings: in vivo; summary of the method: as §4
[28] = Half life in dog at 1.0 mg/kg, iv or 2 mg/kg, po; format: ADME, organism-based, Canis lupus familiaris; settings: in vivo; summary of the method: as §4
[29] = Drug level in wild-type C57BL/6 mouse blood at 100 mg/kg, po after 15 mins; format: ADME, organism-based; set-up: dose 100 mg/kg, route oral; summary of the method: as §7
Canis familiaris [30] = test: Antilipolytic activity in dog assessed as reduction plasma free fatty acids levels at 100 mg/kg, po; format: functional, Canis lupus familiaris; set-up: scale not given: the % may be the effect or the level left
Summary of the method: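 Fasted conscious dogs dosed orally; plasma FFA followed over time relative to baseline; n = 3-7 per group.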

Rattus norvegicus [31] = test: Plasma concentration in rat at 100 mg/kg, ip; format: ADME, organism-based; set-up: dose 100 mg/kg, route intraperitoneal; settings: in vivo
[32] = Bioavailability in rhesus monkey at 1.0 mg/kg, iv or 2 mg/kg, po; format: ADME, organism-based, Macaca mulatta; settings: in vivo; summary of the method: as §4
[33] = Volume of distribution in mouse at 1.0 mg/kg, iv or 2 mg/kg, po; format: ADME, organism-based; settings: in vivo
Rattus norvegicus [34] = test: Toxicity in rat assessed as flushing-mediated vasodilation at 100 mg/kg, ip by laser doppler flowmetry; format: functional, organism-based; set-up: dose 100 mg/kg
[35] = Volume of distribution in rhesus monkey at 1.0 mg/kg, iv or 2 mg/kg, po; format: ADME, organism-based, Macaca mulatta; settings: in vivo; summary of the method: as §4
[36] = as §1; format: functional, Canis lupus familiaris; summary of the method: as §2
[37] = Bioavailability in dog at 1.0 mg/kg, iv or 2 mg/kg, po; format: ADME, organism-based, Canis lupus familiaris; settings: in vivo; summary of the method: as §4
[38] = Volume of distribution in dog at 1.0 mg/kg, iv or 2 mg/kg, po; format: ADME, organism-based, Canis lupus familiaris; settings: in vivo; summary of the method: as §4

Sequence of Hydroxycarboxylic acid receptor 1 (Homo sapiens) (Q9BXC0 whole entry): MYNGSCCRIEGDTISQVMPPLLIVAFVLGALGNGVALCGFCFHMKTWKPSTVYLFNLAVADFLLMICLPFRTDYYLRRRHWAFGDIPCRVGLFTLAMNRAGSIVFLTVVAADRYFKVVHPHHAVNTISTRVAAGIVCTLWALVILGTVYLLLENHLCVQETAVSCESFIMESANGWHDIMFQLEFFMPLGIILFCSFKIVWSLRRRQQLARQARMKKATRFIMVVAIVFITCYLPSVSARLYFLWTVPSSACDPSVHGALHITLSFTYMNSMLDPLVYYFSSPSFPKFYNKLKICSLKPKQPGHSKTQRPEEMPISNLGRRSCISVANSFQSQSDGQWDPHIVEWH
Sequence of Hydroxycarboxylic acid receptor 3 (Homo sapiens) (P49019 whole entry): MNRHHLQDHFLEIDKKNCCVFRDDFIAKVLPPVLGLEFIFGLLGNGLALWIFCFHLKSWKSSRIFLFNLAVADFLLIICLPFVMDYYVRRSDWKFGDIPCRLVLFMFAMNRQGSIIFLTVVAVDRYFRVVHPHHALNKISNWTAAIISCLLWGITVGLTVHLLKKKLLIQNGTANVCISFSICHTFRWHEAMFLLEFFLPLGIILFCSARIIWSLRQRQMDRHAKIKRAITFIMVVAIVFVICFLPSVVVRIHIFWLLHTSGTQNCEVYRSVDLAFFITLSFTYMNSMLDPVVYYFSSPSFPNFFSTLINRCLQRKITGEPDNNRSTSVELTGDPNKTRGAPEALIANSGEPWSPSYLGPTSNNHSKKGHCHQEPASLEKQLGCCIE
Sequence of Cytochrome P450 2D6 (P10635 whole entry): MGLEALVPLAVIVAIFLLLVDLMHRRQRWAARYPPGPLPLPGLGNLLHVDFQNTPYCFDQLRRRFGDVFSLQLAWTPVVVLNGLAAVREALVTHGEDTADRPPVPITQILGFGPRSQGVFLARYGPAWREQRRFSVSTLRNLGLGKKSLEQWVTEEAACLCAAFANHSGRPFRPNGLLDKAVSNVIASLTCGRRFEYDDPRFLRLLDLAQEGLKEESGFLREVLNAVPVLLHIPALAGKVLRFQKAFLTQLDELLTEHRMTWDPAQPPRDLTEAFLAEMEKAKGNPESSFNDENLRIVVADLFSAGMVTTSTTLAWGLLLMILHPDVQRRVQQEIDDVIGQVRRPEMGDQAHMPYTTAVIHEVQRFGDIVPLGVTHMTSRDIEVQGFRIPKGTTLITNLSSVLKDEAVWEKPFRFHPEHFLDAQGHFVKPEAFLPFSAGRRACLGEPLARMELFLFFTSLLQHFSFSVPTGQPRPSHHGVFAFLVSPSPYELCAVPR
Sequence of Cytochrome P450 2C9 (P11712 whole entry): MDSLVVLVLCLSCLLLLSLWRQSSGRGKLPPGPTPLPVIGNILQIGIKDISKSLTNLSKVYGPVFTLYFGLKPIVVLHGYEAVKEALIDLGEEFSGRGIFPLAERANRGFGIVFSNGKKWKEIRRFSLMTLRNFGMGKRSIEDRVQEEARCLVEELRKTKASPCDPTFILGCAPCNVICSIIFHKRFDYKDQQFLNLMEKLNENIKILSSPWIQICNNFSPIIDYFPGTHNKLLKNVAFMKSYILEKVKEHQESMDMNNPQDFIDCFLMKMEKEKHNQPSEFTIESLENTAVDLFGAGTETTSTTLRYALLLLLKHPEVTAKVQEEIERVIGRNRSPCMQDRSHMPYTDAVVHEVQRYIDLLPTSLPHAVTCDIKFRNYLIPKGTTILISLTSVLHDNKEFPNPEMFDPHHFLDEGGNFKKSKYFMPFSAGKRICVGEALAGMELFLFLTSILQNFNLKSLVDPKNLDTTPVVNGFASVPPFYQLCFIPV

Compound: CC(Cc1nc(-c2ccc(O)cn2)no1)C(=O)NC1=C(C(=O)O)CCCC1 (single isomer, unassigned; enantiomer B) [listing 1 of 2 here]
Activity [1]: inactive | Activity [2]: inactive | Activity (Canis lupus familiaris): Active

Compound: CC(Cc1nc(-c2ccc(O)cn2)no1)C(=O)NC1=C(C(=O)O)CCCC1 (single isomer, unassigned) [listing 1 of 2 here]
bioavailability [3]: 19% | half-life [4]: 3.6 h | clearance [5]: 1.1 mL/min/kg | Vd [6]: 0.21 L/kg

Compound: CC(Cc1nc(-c2ccc(O)cn2)no1)C(=O)NC1=C(C(=O)O)CCCC1 (single isomer, unassigned; enantiomer B) [listing 2 of 2 here]
F (Rattus norvegicus [7]): 23% | t1/2 (Rattus norvegicus [8]): 4.1 h | Vd (Rattus norvegicus [9]): 0.25 L/kg

Compound: CC(C)(Cc1nc(-c2ccc(O)cn2)no1)C(=O)NC1=C(C(=O)O)CCCC1
bioavailability [18]: 45% | IC50 (Cytochrome P450 2D6): > 100 µM | IC50 (Cytochrome P450 2C8): > 100 µM | concentration at 0.25 h [19]: 148 µM | bioavailability [3]: 24% | half-life [20]: 6.4 h | IC50 (Cytochrome P450 2C9): 39 µM | Activity (Canis familiaris [10]): 100 mg/kg | Activity (Rattus norvegicus [21]): Toxic | Activity (Rattus norvegicus [22]): 85% | Activity (Canis familiaris [11]): 10 mg/kg | clearance [23]: 1.8 mL/min/kg | Activity (Rattus norvegicus [24]): Toxic | half-life [25]: 4.9 h | clearance [26]: 1.3 mL/min/kg | clearance [27]: 0.4 mL/min/kg | half-life [28]: 7.6 h | EC50 (Canis familiaris [12]): 16.5 µM | half-life [4]: 4.3 h | concentration at 0.25 h [29]: 229 µM | Activity (Canis familiaris [30]): 85% | concentration (Rattus norvegicus [31]): 555 µM | clearance [5]: 0.4 mL/min/kg | Vd [6]: 0.15 L/kg | bioavailability [32]: 14% | Activity (Mus musculus [13]): inactive | Activity [1]: inactive | Vd [33]: 0.2 L/kg | Activity (Rattus norvegicus [34]): Toxic | Activity [2]: inactive | Vd [35]: 0.08 L/kg | EC50 [36]: 1.3 µM | Activity (Rattus norvegicus [14]): 560 µM | Cmax [15]: 182 µM | bioavailability [37]: 90% | Activity (Mus musculus [16]): 36% | Vd [38]: 0.27 L/kg | EC50 (Rattus norvegicus [17]): 67 µM

Compound: O=C(CCc1nc(-c2ccc(O)cn2)no1)NC1=C(C(=O)O)CCCC1
bioavailability [3]: 22% | clearance [23]: 1.3 mL/min/kg | half-life [28]: 2.1 h | half-life [4]: 2 h | clearance [5]: 2 mL/min/kg | Vd [6]: 0.11 L/kg | Activity [1]: inactive | Activity [2]: inactive | Activity (Canis lupus familiaris): Active | bioavailability [37]: 33% | Vd [38]: 0.18 L/kg

The next lines start with results.

EC50 (Canis familiaris [12]): 2.7 µM | EC50 (Rattus norvegicus [17]): 2.2 µM
Compound: O=C(O)c1cccnc1 [NIACIN]
Activity (Canis familiaris [10]): 3 mg/kg | Activity (Canis familiaris [11]): 6 mg/kg | Activity (Mus musculus [13]): inactive | Activity (Rattus norvegicus [14]): 9.4 µM | Cmax [15]: 14.6 µM | Activity (Mus musculus [16]): 43%

Activity [1]: inactive | Activity [2]: inactive | Activity (Canis lupus familiaris): Active
Compound: O=C(CCc1nc(-c2ccc(O)cn2)no1)Nc1ccccc1C(=O)O

Activity [1]: inactive | Activity [2]: inactive | Activity (Canis lupus familiaris): Active
Compound: CC(Cc1nc(-c2ccc(O)cn2)no1)C(=O)NC1=C(C(=O)O)CCCC1 (single isomer, unassigned) [listing 2 of 2 here]
